These results are taken from ChEMBL document CHEMBL1268930, “Design, synthesis, and biological evaluation of dibromotyrosine analogues inspired by marine natural products as inhibitors of human prostate cancer proliferation, invasion, and migration” (Bioorg Med Chem, 2010).

Activity calls are given as the source filed them. The calls are words filed in the database; no cut-off is given here.

Series [1] in a line: Cytotoxicity against rat bone marrow cells assessed as inhibition of colony formation at 10 uM by clonogenic assay. Conditions: bone marrow cell. In kind it is cell-based. The method in brief: (§1)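 Rat femur bone marrow mononuclear cells isolated on a Histopaque-1077 gradient. 20,000 cells were plated in methylcellulose with FCS and rat recombinant GM-CSF, IL-3 and SCF (HALO kit), with compounds or vehicle. After 5 days GM-CFC colonies were measured as ATP luminescence (luciferase/luciferin) against a same-day standard curve. Results were normalized to vehicle means; n = 4; two-way ANOVA with Bonferroni tests.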

The test system of series [2] is PC-3. Put plainly: Antimigratory activity against human PC3 cells after 24 hrs under serum-free condition by wound-healing assay. In kind it is functional, cell-based. Conditions: PC-3, 24 h. The method in brief: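 Confluent PC-3 monolayers (>95%) were scratched with a pipette tip and washed with PBS and serum-free medium. Compounds were added at 20, 50 and 100 µM in serum-free medium, with 0.2% DMSO vehicle, for 24 h. Cells were fixed and Diff-Quick stained. Cells migrating into the wound were counted in ≥3 random fields at 400×. IC50 for 50% inhibition of migration; n = 3/dose.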

Series [3] relates to PC-3. Put plainly: Antiproliferative activity against human PC3 cells after 72 hrs by MTT assay. To be noted: PC-3, 72 h. In kind it is functional, cell-based. The method in brief: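 PC-3 cells seeded at 8×10^3/well and attached 24 h. Medium replaced with serum-free RPMI containing compound (10, 50, 100 µM; DMSO stock, 0.2% DMSO at 100 µM) for 72 h at 37 °C, 5% CO2. MTT added for 4 h, solubilized, absorbance at 570 nm. % survival relative to DMSO; IC50 by nonlinear regression of log concentration vs % survival; n = 3/dose.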
In general terms: Formazan colour is commonly taken as a measure of viable cells.

Series [4] is filed under the species Gallus gallus. Put plainly: Antiangiogenic activity in chicken embryo chorioallantoic membrane model assessed as number of blood vessels per 48 mm2 area around the treatment disc >16. 3 at 1 to 50 ug/disc after 48 hrs. In kind it is functional, tissue-based. The method in brief: (§2)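 Fertilized hen eggs incubated at 37 °C, constant humidity; shell windowed and taped, eggs kept upright. Compounds in CH2Cl2 or MeOH loaded on 2-mm cellulose nitrate discs (1, 10, 50 µg/disc), placed on CAM on day five between large vessels. Imaged at 0 h and every 6 h to 48 h. Blood vessels counted per 8.0 × 6.0 mm area around the disc, plus vessel length change. Graded on a 0–3 scale.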

Series [5] in a line: Cytotoxicity against rat bone marrow cells assessed as inhibition of colony formation at 100 uM by clonogenic assay. Conditions: bone marrow cell. In kind it is cell-based. The method in brief: as §1
Series [6] is filed under the species Gallus gallus. Nature of the series: Antiangiogenic activity in chicken embryo chorioallantoic membrane model assessed as number of blood vessels per 48 mm2 area around the treatment disc <12 at 1 to 50 ug/disc after 48 hrs.
In series [7] the test system is PC-3. Nature of the series: Antiinvasive activity against human PC3 cells at 50 uM after 24 hrs by cultrex BME assay. In kind it is functional, cell-based. The method in brief: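 PC-3 cells in RPMI with 10% FBS at 37 °C, 5% CO2. The top chamber was coated with BME overnight, then seeded with 50,000 cells in serum-free RPMI. Compounds were added to the top chamber from a 6× (300 µM) solution. The lower chamber held medium with 10% FBS, fibronectin (1 µL/mL) and fMLP (10 nM). After 24 h the invaded cells were labelled with calcein-AM for 1 h, read at ex 485/em 520 nm and counted from a standard curve. n = 3.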

For series [8], the species on record is Gallus gallus. Put plainly: Antiangiogenic activity in chicken embryo chorioallantoic membrane model at 1 to 50 ug/disc after 48 hrs. In kind it is functional, tissue-based. The method in brief: as §2

Regarding `NC(=O)CC1(O)C=C(Br)C(=O)C(Br)=C1` [VERONGIAQUINOL], in series [1], the Activity result is listed as “Toxic”.

The term IC50 denotes the midpoint of a concentration-inhibition curve. Read a high IC50 as weaker potency in that assay. For the molecule `CCOC(=O)Cc1cc(Br)c(OC(C)=O)c(Br)c1`, the half-inhibitory concentration (IC50) in the series on PC-3 [2] and in the series with PC-3 [3] was over 100 µM each time.

As to `NC(=O)Cc1cc(Br)c(O)c(Br)c1`, the IC50 with PC-3 [2] and with PC-3 [3] was over 100 µM throughout. Also, the result in the series listed under Gallus gallus [4] was inactive. The Activity result in series [5] is given as “Non-toxic”.

On to `CCOC(=O)Cc1cc(Br)c(OCc2ccccc2)c(Br)c1`, for which the IC50 in the series with PC-3 [2] is 75.5 µM; in the series with PC-3 [3] it was 29.7 µM. Besides, in the series listed under Gallus gallus [6], the result was Active.

As to `CCOC(=O)Cc1cc(Br)c(O)c(Br)c1`, the 50% inhibitory concentration (IC50) in the series on PC-3 [2] and in the series on PC-3 [3] was over 100 µM in each case. The outcome in the series listed under Gallus gallus [4] was inactive. In addition, in series [5], the Activity entry is “Non-toxic”.

In the case of `CCOC(=O)Cc1cc(Br)c(OCCC(C)C)c(Br)c1`, the 50% inhibitory concentration (IC50) came to 91.3 µM in the series on PC-3 [2] and 49.2 µM with PC-3 [3]. The outcome in the series filed under Gallus gallus [4] was inactive. Also, the Activity entry in series [5] is given as “Non-toxic”.

For the molecule `CCOC(=O)Cc1cc(Br)c(OC/C=C(/C)CC/C=C(/C)CCC=C(C)C)c(Br)c1`, the outcome in the series on PC-3 [7] and in the series listed under Gallus gallus [8] was Active. Further, the values for the half-inhibitory concentration (IC50) with PC-3 [2] and with PC-3 [3] were 19.9 µM and 16.5 µM, respectively. The Activity entry in series [5] is given as “Non-toxic”.

Consider `CC(=O)Oc1c(Br)cc(CC(N)=O)cc1Br`, for which the IC50 in the series on PC-3 [2] is 74.8 µM; in the series on PC-3 [3], over 100 µM. For the same molecule, the outcome in the series listed under Gallus gallus [8] was Active.

For `NC(=O)Cc1cc(Br)c(OC(=O)c2ccccc2)c(Br)c1`, the half-maximal inhibitory concentration (IC50) is 12.2 µM in the series with PC-3 [2] and over 100 µM with PC-3 [3]. Moreover, in the series listed under Gallus gallus [6], the outcome was Active.

For `CCOC(=O)Cc1cc(Br)c(OC(=O)c2ccncc2)c(Br)c1`, the figures for the IC50 in the series with PC-3 [2] and in the series on PC-3 [3] were 44.6 µM and over 100 µM, respectively. Moreover, the outcome in the series filed under Gallus gallus [6] was Active.

Consider `CCOC(=O)Cc1cc(Br)c(OCCCc2ccc(OC)cc2)c(Br)c1`, for which the outcome with PC-3 [7] and in the series filed under Gallus gallus [8] was Active. The half-maximal inhibitory concentration (IC50) in the series on PC-3 [2] came out at 57.9 µM; in the series with PC-3 [3], 40 µM. Further, in series [5], the Activity entry is recorded as “Non-toxic”.

Turning to `COc1ccc(CC(=O)Oc2c(Br)cc(CC(N)=O)cc2Br)cc1`, the IC50 is 18.9 µM in the series with PC-3 [2] and over 100 µM in the series with PC-3 [3]. Also, the outcome in the series filed under Gallus gallus [6] was Active.

For the molecule `CCOC(=O)Cc1cc(Br)c(OC(=O)c2ccccc2)c(Br)c1`, the values for the IC50 in the series with PC-3 [2] and in the series with PC-3 [3] were 44.6 µM and over 100 µM, respectively. Moreover, the outcome in the series listed under Gallus gallus [8] was Active.

On to `CCOC(=O)Cc1cc(Br)c(OC(=O)Cc2ccc(OC)cc2)c(Br)c1`, for which the results for the IC50 in the series with PC-3 [2] and in the series with PC-3 [3] were under 10 µM and over 100 µM, respectively. For the same molecule, the result in the series listed under Gallus gallus [8] was Active.
